Laboratory results as given in ChEMBL document CHEMBL2062362, “Bioactive 3,4-seco-Triterpenoids from the Fruits of Acanthopanax sessiliflorus” (J Nat Prod, 2012).

Experiments:
SK-MEL-5 = experiment: Cytotoxicity against human SK-MEL-5 cells by MTT assay; type: functional, cell-based
SK-BR-3 = experiment: Cytotoxicity against human SKBR3 cells by MTT assay; type: functional, cell-based
HepG2 = experiment: Cytotoxicity against human HepG2 cells by MTT assay; type: functional, cell-based
RAW264.7 = experiment: Antiinflammatory activity in mouse RAW264.7 cells assessed as inhibition of LPS-stimulated NO production pretreated for 30 mins before LPS challenge measured after 24 hrs by Griess reagent
MCF7 = experiment: Cytotoxicity against human MCF7 cells by MTT assay; type: functional, cell-based
HCT-116 = experiment: Cytotoxicity against human HCT116 cells by MTT assay; type: functional, cell-based
HeLa = experiment: Cytotoxicity against human HeLa cells by MTT assay; type: functional, cell-based
SK-OV-3 = experiment: Cytotoxicity against human SKOV3 cells by MTT assay; type: functional, cell-based
[1] = Cytotoxicity against mouse RAW264.7 cells assessed as cell viability after 24 hrs by MTT assay; type: cell-based; set-up: concentration or dose not given beside the values; details: read-out: Activity
In short: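 The same LPS-stimulated RAW 264.7 cultures (1 × 10⁴ cells/well) were pretreated with samples for 30 min, then given LPS at 1 μg/mL for 24 h. Viability was assessed by MTT reduction and expressed as a percentage of the LPS-only group. Data are means ± SD of three independent experiments.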

SMILES	IC50 (SK-MEL-5) [µM]	IC50 (SK-BR-3) [µM]	IC50 (HepG2) [µM]	IC50 (RAW264.7) [µM]	IC50 (MCF7) [µM]	IC50 (HCT-116) [µM]	IC50 (HeLa) [µM]	IC50 (SK-OV-3) [µM]	viability at 24 h [1] [%]
C=C(C)[C@@H]1C[C@H](O)[C@]2(C(=O)O)CC[C@]3(C)[C@H](C[C@H]4OC(=O)C[C@@H](O)[C@]5(C)[C@@H]4[C@@]3(C)CC[C@H]5C(=C)C)[C@@H]12	> 10	> 10	> 10	> 50	> 10	> 10	> 10	> 10	–
C=C(C)[C@@H]1C[C@H](O)[C@]2(C(=O)O)CC[C@]3(C)[C@H](C[C@@H](O)[C@@H]4[C@@]5(C)[C@@H](CC(=O)O)OC(C)(C)[C@@H]5CC[C@]43C)[C@@H]12	> 10	> 10	> 10	> 50	> 10	> 10	> 10	> 10	–
C=C(C)[C@@H]1CC[C@]2(C(=O)O[C@@H]3O[C@H](CO[C@@H]4O[C@H](CO)[C@@H](O)[C@H](O)[C@H]4O)[C@@H](O)[C@H](O)[C@H]3O)CC[C@]3(C)[C@H](C[C@H]4OC(=O)C[C@@H](O)[C@]5(C)[C@@H]4[C@@]3(C)CC[C@H]5C(=C)C)[C@@H]12	> 10	> 10	> 10	> 50	> 10	> 10	> 10	> 10	–
C=C(C)[C@@H]1C[C@H](O)[C@]2(C(=O)O[C@@H]3O[C@H](CO[C@@H]4O[C@H](CO)[C@@H](O[C@@H]5O[C@@H](C)[C@H](O)[C@@H](O)[C@H]5O)[C@H](O)[C@H]4O)[C@@H](O)[C@H](O)[C@H]3O)CC[C@]3(C)[C@H](C[C@H]4OC(=O)C[C@@H](O)[C@]5(C)[C@@H]4[C@@]3(C)CC[C@H]5C(=C)C)[C@@H]12	> 10	> 10	> 10	> 50	> 10	> 10	> 10	> 10	–
C=C(C)[C@@H]1CC[C@]2(C(=O)O)CC[C@]3(C)[C@H](C[C@@H](O)[C@@H]4[C@@]5(C)[C@@H](CC(=O)OC)OC(C)(C)[C@@H]5CC[C@]43C)[C@@H]12 [ACANTHOSESSILIGENIN II]	> 10	> 10	> 10	47	> 10	> 10	> 10	> 10	91.1
C=C(C)[C@@H]1C[C@H](O)[C@]2(C(=O)O)CC[C@]3(C)[C@H](CC[C@@H]4[C@@](C)(CCC(=O)OC)[C@H](C(=C)C)CC[C@]43C)[C@@H]12 [ACANTHOSESSILIGENIN I]	> 10	> 10	> 10	11.3	> 10	> 10	> 10	> 10	88.8
C=C(C)[C@@H]1CC[C@]2(C(=O)O[C@@H]3O[C@H](CO)[C@@H](O)[C@H](O)[C@H]3O)CC[C@]3(C)[C@H](CC[C@@H]4[C@@](C)(CCC(=O)O)[C@H](C(=C)C)CC[C@]43C)[C@@H]12 [ACANTHOSESSILIOSIDE A]	> 10	> 10	> 10	18.3	> 10	> 10	> 10	> 10	93.5
C=C(C)[C@@H]1CC[C@]2(C(=O)O[C@@H]3O[C@H](CO)[C@@H](O)[C@H](O)[C@H]3O)CC[C@]3(C)[C@H](C[C@@H](O)[C@@H]4[C@@]5(C)[C@@H](CC(=O)OC)OC(C)(C)[C@@H]5CC[C@]43C)[C@@H]12 [ACANTHOSESSILIOSIDE B]	> 10	> 10	> 10	20.6	> 10	> 10	> 10	> 10	93
C=C(C)[C@@H]1C[C@H](O)[C@]2(C(=O)O[C@@H]3O[C@H](CO)[C@@H](O)[C@H](O)[C@H]3O)CC[C@]3(C)[C@H](C[C@@H](O)[C@@H]4[C@@]5(C)[C@@H](CC(=O)OC)OC(C)(C)[C@@H]5CC[C@]43C)[C@@H]12 [ACANTHOSESSILIOSIDE C]	> 10	> 10	> 10	> 50	> 10	> 10	> 10	> 10	–
C=C(C)[C@@H]1CC[C@]2(C(=O)O)CC[C@]3(C)[C@H](CC[C@@H]4[C@@]5(C)[C@@H](CC(=O)O[C@@H]6O[C@H](CO)[C@@H](O)[C@H](O)[C@H]6O)OC(C)(C)[C@@H]5CC[C@]43C)[C@@H]12 [ACANTHOSESSILIOSIDE D]	> 10	> 10	> 10	11.9	> 10	> 10	> 10	> 10	95.2
C=C(C)[C@@H]1C[C@H](O)[C@]2(C(=O)O[C@@H]3O[C@H](CO)[C@@H](O)[C@H](O)[C@H]3O)CC[C@]3(C)[C@H](CC[C@@H]4[C@@]5(C)[C@@H](CC(=O)O)OC(C)(C)[C@@H]5CC[C@]43C)[C@@H]12 [ACANTHOSESSILIOSIDE E]	> 10	> 10	> 10	> 50	> 10	> 10	> 10	> 10	–
C=C(C)[C@@H]1C[C@H](O)[C@]2(C(=O)O[C@@H]3O[C@H](CO)[C@@H](O)[C@H](O)[C@H]3O)CC[C@]3(C)[C@H](C[C@H]4OC(=O)C[C@@H](O)[C@]5(C)[C@@H]4[C@@]3(C)CC[C@H]5C(=C)C)[C@@H]12 [ACANTHOSESSILIOSIDE F]	> 10	> 10	> 10	> 50	> 10	> 10	> 10	> 10	–
C=C(C)[C@@H]1CC[C@]2(C(=O)O[C@@H]3O[C@H](CO[C@@H]4O[C@H](CO)[C@@H](O[C@@H]5O[C@@H](C)[C@H](O)[C@@H](O)[C@H]5O)[C@H](O)[C@H]4O)[C@@H](O)[C@H](O)[C@H]3O)CC[C@]3(C)[C@H](C[C@H]4OC(=O)C[C@@H](O)[C@]5(C)[C@@H]4[C@@]3(C)CC[C@H]5C(=C)C)[C@@H]12 [CHIISANOSIDE]	< 10	< 10	> 10	> 50	< 10	< 10	> 10	< 10	–
CC(=O)O[C@H]1C(=O)[C@@]2(C)[C@H]([C@H](OC(=O)c3ccccc3)[C@]3(O)C[C@H](OC(=O)[C@H](O)[C@@H](NC(=O)c4ccccc4)c4ccccc4)C(C)=C1C3(C)C)[C@]1(OC(C)=O)CO[C@@H]1C[C@@H]2O [PACLITAXEL]	0.15	0.11	–	–	0.9	0.05	–	0.4	–
N=C(N)NN [PIMAGEDINE]	–	–	–	6.5	–	–	–	–	84.6
